Published values pooled from the literature.
Compare with care: the assays were run in different laboratories.
Target: Casein kinase I isoform epsilon (CSNK1E, Homo sapiens, UniProt P49674)

SMILES | test | setting | measurement | value
N#CC1(c2ccccn2)CCN(Cc2cc(C(=O)O)c(=O)n3ccccc23)CC1 | cell-free assay, competition with immobilised ligand | 1 µM | remaining binding | 100%
O=c1[nH]c2ccccc2n1C1CCN(Cc2ccc(-c3[nH]c4cc5ncnc5cc4nc3-c3ccccc3)cc2)CC1 | enzyme activity | 0.5 µM | remaining activity | 107%
Cc1nn(C)cc1-c1nc2c(N3CCN(Cc4ccc(Cl)cc4)CC3)c(Cl)cnc2[nH]1 | binding, competition with immobilised ligand | 1 µM | remaining binding | 99%
Cn1cncc1[C@@](O)(COc1ccc(C#N)cc1-c1ccc(OC(F)(F)F)cc1)c1ccc(C#N)cc1 | cell-free assay, competition with immobilised ligand | 1 µM | remaining binding | 100%
Nc1ncc(-c2nc(N3CCOCC3)nc(N3CCOCC3)n2)c(C(F)F)n1 | binding, competition with immobilised ligand | 10 µM | remaining binding | 38%
Cn1cc(-c2cc(F)cc(N3CCn4c(cc5c4CCCC5)C3=O)c2CO)cc(Nc2ccc(N3CCN(C4COC4)CC3)cn2)c1=O | enzyme activity, inhibitor | 0.1 µM | inhibition | 12%
CC(C)(C)c1cc(C=C(C#N)C#N)cc(Br)c1O | enzyme activity, inhibitor | 0.5 µM | remaining activity | 92.1%
Cn1cc(-c2cccc(N3CCc4c(sc5c4CC(C)(C)C5)C3=O)c2CO)cc(Nc2ccncn2)c1=O | enzyme activity, inhibitor | 1 µM | inhibition | 1%
COc1ncccc1-c1cnn2ccc(N3CCN(C(=O)OC(C)C)CC3)nc12 | binding, competition with immobilised ligand | 1 µM | remaining binding | 86%
